Measured values reported in ChEMBL document CHEMBL1949540, “Dihydroagarofuran derivatives from the dried roots of Tripterygium wilfordii” (2012).
The source made the active and inactive calls. The rule behind the calls is not given here.

Columns and labels:
[1] = test system: Human alphaherpesvirus 2; assay: Antiherpetic activity against HSV2 at 0.25 mg/ml by MTT assay; assay type: functional
In short: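 Anti-HSV2 test run by a previously reported method. Samples started at an initial concentration of 0.25 mg/mL and were assayed at several concentration levels. Four independent experiments were run at each level. Acyclovir was the positive control. The read-out was an MTT assay, with optical density measured on a multimode plate reader.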

[2] = test system: Human alphaherpesvirus 2; assay: Antiherpetic activity against HSV2 at 0.5 mg/ml by MTT assay; assay type: functional
In short: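 Activity against HSV2 was assayed by a previously reported procedure. The initial concentration of test samples and of the acyclovir positive control was 0.5 mg/mL, and samples were tested at several concentration levels. Each level had four independent experiments. The end-point was an MTT assay read as optical density.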

**Q.** With `CC1(C)O[C@]23[C@H](OC(=O)c4cccnc4)[C@H]1C[C@H](OC(=O)c1ccccc1)[C@]2(C)[C@@H](OC(=O)c1ccccc1)CC[C@]3(C)O` [REGELIDINE] as the molecule, how does the inhibition at 250 µg/mL [1] read?
**A.** Its inhibition at 250 µg/mL is 31.7%.

**Q.** For `CC(=O)OC[C@]12[C@H](OC(C)=O)[C@H](OC(C)=O)[C@@H]3[C@@H](OC(C)=O)[C@@]14O[C@@]3(C)COC(=O)c1cccnc1CCC(C)(OC(=O)c1ccoc1)C(=O)O[C@@H]([C@H](OC(=O)c1ccccc1)[C@@H]2OC(C)=O)[C@]4(C)O` (stereo not given in full), which inhibition [2] is on record?
**A.** The inhibition was “inactive”.

**Q.** How did the inhibition [2] turn out when `CC(=O)OC[C@]12[C@H](OC(C)=O)[C@H](OC(C)=O)[C@@H]3[C@@H](OC(C)=O)[C@@]14O[C@@]3(C)COC(=O)c1cccnc1CCC(C)(O)C(=O)O[C@@H]([C@H](O)[C@@H]2OC(C)=O)[C@]4(C)O` (stereo not given in full) was run?
**A.** Its inhibition is “inactive”.

**Q.** For `CC(=O)OC[C@]12[C@H](OC(C)=O)[C@H](OC(C)=O)[C@@H]3[C@@H](OC(C)=O)[C@@]14O[C@@]3(C)COC(=O)c1cccnc1CC[C@H](C)C(=O)O[C@@H]([C@H](OC(C)=O)[C@@H]2OC(C)=O)[C@]4(C)O`, which inhibition [2] is on record?
**A.** Its inhibition is “inactive”.

**Q.** `CC(=O)OC[C@]12[C@H](OC(C)=O)[C@H](OC(C)=O)[C@@H]3[C@@H](OC(=O)c4ccccc4)[C@@]14O[C@@]3(C)COC(=O)c1cccnc1C(C)C(C)C(=O)O[C@@H]([C@H](OC(C)=O)[C@@H]2OC(C)=O)[C@]4(C)O` (stereo not given in full) was tested. Which inhibition at 500 µg/mL [2] did it give?
**A.** The inhibition at 500 µg/mL was 22.3%.

**Q.** `CC(=O)OC[C@]12[C@H](OC(C)=O)[C@H](OC(C)=O)[C@@H]3[C@@H](OC(C)=O)[C@@]14O[C@@]3(C)COC(=O)c1cccnc1CCC(C)(O)C(=O)O[C@@H]([C@H](OC(=O)c1ccco1)[C@@H]2OC(C)=O)[C@]4(C)O` (stereo not given in full) was tested. Which inhibition [2] did it give?
**A.** The inhibition was “inactive”.

**Q.** `CC(=O)OC[C@]12[C@H](OC(C)=O)[C@H](OC(C)=O)[C@@H]3[C@@H](OC(C)=O)[C@@]14O[C@@]3(C)COC(=O)c1cccnc1C(C)C(C)C(=O)O[C@@H]([C@H](OC(C)=O)[C@@H]2OC(C)=O)[C@]4(C)O` (stereo not given in full) was tested. Which inhibition [2] did it give?
**A.** The inhibition was “inactive”.

**Q.** `Nc1nc2c(ncn2COCCO)c(=O)[nH]1` [ACYCLOVIR] was tested. Which inhibition at 500 µg/mL [2] did it give?
**A.** Its inhibition at 500 µg/mL is 66.3%.

**Q.** What about the inhibition at 250 µg/mL [1] of the same molecule?
**A.** Its inhibition at 250 µg/mL is 60.6%.

**Q.** For `CC1(C)O[C@]23[C@H](OC(=O)c4cccnc4)[C@H]1C[C@H](OC(=O)/C=C/c1ccccc1)[C@]2(C)[C@@H](OC(=O)c1ccccc1)CC[C@]3(C)O`, which inhibition [2] is on record?
**A.** Its inhibition is “inactive”.

**Q.** For `CC(=O)OC[C@]12[C@H](OC(C)=O)C(=O)[C@@H]3[C@@H](OC(C)=O)[C@@]14O[C@@]3(C)COC(=O)c1cccnc1CCC(C)(OC(C)=O)C(=O)O[C@@H]([C@H](OC(=O)c1ccoc1)[C@@H]2OC(C)=O)[C@]4(C)O` (stereo not given in full), which inhibition [2] is on record?
**A.** The inhibition was “inactive”.

**Q.** How did the inhibition [2] turn out when `CC(=O)OC[C@]12[C@H](OC(C)=O)[C@H](OC(C)=O)[C@@H]3[C@@H](OC(C)=O)[C@@]14O[C@@]3(C)COC(=O)c1cccnc1CCC(C)C(=O)O[C@@H]([C@H](OC(=O)c1ccco1)[C@@H]2OC(C)=O)[C@]4(C)O` (stereo not given in full) was run?
**A.** Its inhibition is “inactive”.

**Q.** `CC(=O)OC[C@]12[C@H](OC(C)=O)[C@H](OC(C)=O)[C@@H]3[C@@H](OC(C)=O)[C@@]14O[C@@]3(C)COC(=O)c1cccnc1CCC(C)(OC(C)=O)C(=O)O[C@@H]([C@H](OC(=O)c1ccoc1)[C@@H]2OC(C)=O)[C@]4(C)O` (stereo not given in full) was tested. Which inhibition [2] did it give?
**A.** Its inhibition is “inactive”.

**Q.** With `CC(=O)OC[C@]12[C@H](OC(C)=O)[C@H](OC(=O)c3cccnc3)[C@@H]3[C@@H](OC(C)=O)[C@@]14O[C@@]3(C)COC(=O)c1cnccc1C(C)C(C)C(=O)O[C@@H]([C@H](OC(C)=O)[C@@H]2OC(C)=O)[C@]4(C)O` (stereo not given in full) as the molecule, how does the inhibition [2] read?
**A.** The inhibition was “inactive”.

**Q.** Which inhibition [2] does the source give for `CC(=O)OC[C@]12[C@H](OC(C)=O)[C@H](OC(C)=O)[C@@H]3[C@@H](OC(C)=O)[C@@]14O[C@@]3(C)COC(=O)c1cnccc1C(C)C(C)C(=O)O[C@@H]([C@H](OC(C)=O)[C@@H]2OC(C)=O)[C@]4(C)O` (stereo not given in full) here?
**A.** The inhibition was “inactive”.

**Q.** Which inhibition [2] does the source give for `CC(=O)OC[C@]12[C@H](OC(C)=O)[C@H](OC(C)=O)[C@@H]3[C@@H](OC(=O)c4ccccc4)[C@@]14O[C@@]3(C)COC(=O)c1cccnc1C(C)C(C)C(=O)O[C@@H]([C@H](OC(C)=O)[C@@H]2OC(=O)c1ccccc1)[C@]4(C)O` (stereo not given in full) here?
**A.** The inhibition was “inactive”.

**Q.** How did the inhibition [2] turn out when `CC(=O)OC[C@]12[C@H](OC(C)=O)[C@H](OC(C)=O)[C@@H]3[C@@H](O)[C@@]14O[C@@]3(C)COC(=O)c1cccnc1C(C)C(C)C(=O)O[C@@H]([C@H](OC(C)=O)[C@@H]2OC(C)=O)[C@]4(C)O` (stereo not given in full) was run?
**A.** The inhibition was “inactive”.

**Q.** With `CC(=O)OC[C@]12[C@H](OC(C)=O)[C@H](OC(=O)c3ccccc3)[C@@H]3[C@@H](O)[C@@]14O[C@@]3(C)COC(=O)c1cccnc1CC[C@H](C)C(=O)O[C@@H]([C@H](OC(C)=O)[C@@H]2OC(C)=O)[C@]4(C)O` as the molecule, how does the inhibition [2] read?
**A.** Its inhibition is “inactive”.

**Q.** How did the inhibition [2] turn out when `CC(=O)OC[C@]12[C@H](OC(C)=O)[C@H](OC(C)=O)[C@@H]3[C@@H](OC(C)=O)[C@@]14O[C@@]3(C)COC(=O)c1cccnc1CCC(C)(O)C(=O)O[C@@H]([C@H](OC(=O)c1ccccc1)[C@@H]2OC(C)=O)[C@]4(C)O` (stereo not given in full) was run?
**A.** The inhibition was “inactive”.

**Q.** With `CC(=O)OC[C@]12[C@H](OC(C)=O)[C@H](OC(C)=O)[C@@H]3[C@@H](OC(C)=O)[C@@]14O[C@@]3(C)COC(=O)c1cccnc1CCC(C)C(=O)O[C@@H]([C@H](OC(=O)c1ccccc1)[C@@H]2OC(C)=O)[C@]4(C)O` (stereo not given in full) as the molecule, how does the inhibition [2] read?
**A.** The inhibition was “inactive”.
